Source: ChEMBL document CHEMBL2406979, “Antitumor activity of 2-hydroxycinnamaldehyde for human colon cancer cells through suppression of β-catenin signaling” (J Nat Prod, 2013)
Active and inactive are the calls of the source. The calls are words filed in the database; no cut-off is given here.

System: HEK293
Assay: Inhibition of Wnt/beta-catenin (unknown origin) signaling pathway expressed in HEK293 cells assessed as inhibition of TCF4 transcriptional activity at 5 to 40 uM after 24 hrs by TOPflash reporter gene assay
Assay type: cell-based
Settings: Homo sapiens
Summary of the method: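 HEK293 cells seeded at 1.5 × 10^4 per well and cotransfected (Lipofectamine 2000) with TOPflash luciferase reporter 0.1 μg, Renilla 0.005 μg for normalization, pcDNA β-catenin 0.02 μg and TCF4 expression vector 0.004 μg to activate Wnt; 24 h later treated with compound or solvent for 24 h; dual luciferase read-out, Renilla-normalized, relative to vehicle; triplicate.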

Structure (SMILES): O=C/C=C/c1ccccc1
- inhibition: Active
